# FGF22 binding: shifts melting point of recombinant human FGF22; Q9HCT0; recombinant FGF22 thermal shift, SYPRO orange fluorescence; percent of sucrose octasulfate shift, DMSO zero; activity (Tm shift, normalised), % at 9.99 µM; 340,000 compounds, 1.5% hits;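 active means mean Tm shift, scaled 0 neutral to 100 positive control, at about 1.3% or above, every replicate too, limit read from the data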
# Target sequence (Q9HCT0 whole entry, looked up): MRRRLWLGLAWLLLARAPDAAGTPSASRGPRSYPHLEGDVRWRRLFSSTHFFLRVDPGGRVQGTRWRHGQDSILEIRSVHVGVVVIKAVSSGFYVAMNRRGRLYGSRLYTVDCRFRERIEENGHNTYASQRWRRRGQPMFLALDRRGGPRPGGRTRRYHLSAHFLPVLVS
# Efflux pump mplx: inhibitors of Candida antifungal efflux pumps expressed in yeast | S. cerevisiae Candida pump triplex, Nile Red efflux | inhibition, % at 10 µM | 330,000 compounds, 0.44% hits | AID 485275;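 active means plate passing quality check with inhibition over a set limit, or well fluorescence over plate mean plus 4 SD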;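 further: Nile Red retained in pooled yeast measured as flow cytometry median fluorescence; 0% = buffer negative control and 100% = Enniatin B positive control; higher means more Nile Red kept so more efflux inhibition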
# ASAP1 inh: ASAP1 ArfGAP inhibition. Q9ULH1. ASAP1-stimulated ARF1 GTP hydrolysis, GDP FP detection. inhibition, % at 16.5 µM. 360,000 compounds, 0.19% hits; in the data active means inhibition above about 25%;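 further: 0% = vehicle with enzyme and substrate and 100% = no enzyme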
# Rtt109 HAT inh: C. albicans Rtt109 histone acetyltransferase inhibition. Q5AAJ8. inhibition, % at 34.9 µM. 330,000 compounds, 0.16% hits. purified Rtt109/Vps75, ThioGlo CoA-SH fluorescence, 4 h;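 active means inhibition of at least 50% in every replicate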
# Target sequence (Q5AAJ8 whole entry, looked up): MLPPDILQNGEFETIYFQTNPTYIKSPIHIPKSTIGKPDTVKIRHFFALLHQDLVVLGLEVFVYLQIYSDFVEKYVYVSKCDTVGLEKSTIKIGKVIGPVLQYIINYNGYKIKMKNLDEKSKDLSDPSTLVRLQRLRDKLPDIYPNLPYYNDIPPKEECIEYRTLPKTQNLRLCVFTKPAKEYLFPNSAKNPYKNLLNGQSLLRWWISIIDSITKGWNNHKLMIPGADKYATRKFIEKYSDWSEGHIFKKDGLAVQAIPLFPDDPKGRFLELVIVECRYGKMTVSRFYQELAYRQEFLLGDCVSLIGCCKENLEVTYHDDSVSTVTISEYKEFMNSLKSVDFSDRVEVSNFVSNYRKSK
# ARFGAP1 inhibitor: rat ARFGAP1 inhibition; inhibition, % at 16.5 µM; Arfgap1-stimulated ARF1 GTP hydrolysis, GDP FP detection; 360,000 compounds, 0.26% hits; Q62848;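 active means inhibition above a per-plate limit, mean inhibition of low control wells plus 3 SD, cut at about 25% in these data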;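 further: 0% = DMSO wells with enzyme and 100% = wells lacking Arfgap1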
# Target sequence (Q62848 1-136 limits assumed): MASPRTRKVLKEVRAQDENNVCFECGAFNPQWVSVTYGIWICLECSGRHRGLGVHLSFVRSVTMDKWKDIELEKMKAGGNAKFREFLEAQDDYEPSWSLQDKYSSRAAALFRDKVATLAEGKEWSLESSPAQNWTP
#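 Replicates: Single well per compound | Assay system: Truncated rat Arfgap1 GAP domain | Control set: No-Arfgap1 wells (100%) versus DMSO full-reaction wells (0%) | Times: Enzyme reaction 120 min at 25 °C after 20 min preincubation | Reagent: Human ARF1(Δ1-17)-GTP substrate | Measured by: Tracer-displacement fluorescence polarization with EDTA stop, 620/688 nm | Measure: Percent inhibition of Arfgap1-stimulated GTP hydrolysis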
# Active calls of the source: *; / = no result given. Compounds with a hit are over-represented: about 1.9% of the library has one in this group of screens.
SMILES,FGF22 binding,Efflux pump mplx,ASAP1 inh,Rtt109 HAT inh,ARFGAP1 inhibitor
Cc1ccccc1/C=C/C(=O)N1CCOCC1,43.2*,0.0,10.2,-8.9,2.4
O=C(O)c1ccccc1NC(=O)c1cc(-c2ccccc2)nc2ccccc12,3.9*,-0.2,-4.7,30.7,-2.3
CC(C)NC(=O)N(C)C[C@H]1Oc2ncc(C#Cc3ccc(F)cc3)cc2C(=O)N([C@@H](C)CO)C[C@@H]1C,-0.5,/,/,/,/
CCN(C[C@H]1N[C@@](C)(C(=O)OC)[C@H]2C(=O)N(C)C(=O)[C@@H]12)C(=O)c1ccccc1,-0.1,-0.2,-5.7,-4.2,3.4
N#Cc1ccccc1NC(=O)CSC1=Nc2ccccc2C2CC=NN12 (configuration not stated),43.7*,0.0,10.3,/,-0.2
COc1ccc(Cl)cc1NC(=S)N1CCN(C(=O)c2ccco2)CC1,/,-0.2,-3.0,-2.9,39.4*
C[C@@H]1C=C[C@](Cc2ccccc2)(C(=O)NCC2CC2)N1C(=O)c1ccccc1,-0.1,-0.1,1.0,-1.6,-2.8
CC1(c2ccccc2)NC(=O)N(N)C1=O (configuration not stated),43.0*,-0.1,-3.4,16.7,8.3
O=C1CCCC/C1=N\Nc1ccc(C2CCCCC2)cc1,/,-0.1,/,/,/
CCNC(=O)[C@@H]1[C@@H](CO)[C@@H]2Cn3c(ccc(-c4ccccc4)c3=O)[C@@H]2N1Cc1cccnc1,-0.2,/,/,/,/
Cc1ccc(NC(=O)c2cccnc2)cc1C,0.0,-0.1,7.5,-0.3,6.6
CCCC#Cc1cnc2c(c1)C(=O)N([C@H](C)CO)C[C@@H](C)[C@H](CN(C)S(=O)(=O)c1cn(C)cn1)O2,-0.4,/,/,/,/
CCCCCCCCCCCCCCCC[n+]1cccc2ccccc21,0.9,1.1*,-7.1,-2.2,-9.2
Cc1ccc([N+](=O)[O-])cc1N,43.5*,0.1,-4.8,-1.9,2.4
Cc1ccc(S(=O)(=O)Nc2cccc3c2O[C@H](CN(C)CC2CC2)[C@@H](C)CN([C@@H](C)CO)C3=O)cc1,-0.1,/,/,/,/
CC1CC(C)CN(CCOc2ccccc2-c2ccccc2)C1 (configuration not stated),/,0.3,-0.9,1.9,3.4
CCOc1cc(CNc2ncn[nH]2)ccc1OCC(=O)NC(C)(C)C,43.2*,0.0,-11.0,3.5,3.9
CC(=O)c1c(O)c(C)c(O)c2c1OC1=CC(=O)/C(=C(/C)N)C(=O)C12C (configuration not stated),0.1,/,-5.0,/,1.9
O=C(c1nsnc1-c1ccccc1O)N1CCCCC1,/,-0.2,8.6,-11.9,14.0
COc1ccc(N(C)S(=O)(=O)c2cccc(C(=O)Nc3ccc4c(c3)OCCO4)c2)cc1,43.5*,0.0,0.6,18.7,-1.4
CN(C)C(=O)c1cccc(-c2ccc([C@@H]3[C@@H](CO)N4CCCCN(S(C)(=O)=O)C[C@H]34)cc2)c1,0.7,/,/,/,/
CCn1cc(CN2CCN(Cc3ccsc3)C(CCO)C2)cn1 (configuration not stated),43.9*,0.0,8.1,4.6,4.6
N#Cc1cccnc1Nc1ccc(Cl)cc1,43.3*,0.0,0.1,/,-6.1
CCCN1C2CCCC1CC(NC(=O)C1CCCCC1)C2 (configuration not stated),/,-0.1,0.3,5.6,3.2
COc1ccc(-c2c[n+]3c(n2-c2c(C)n(C)n(-c4ccccc4)c2=O)CCCCC3)cc1,43.1*,-0.1,-1.6,-11.6,8.0
SMILES,FGF22 binding,Efflux pump mplx,ASAP1 inh,Rtt109 HAT inh,ARFGAP1 inhibitor
COc1ccc(CCNC(=O)COc2cccc3c2OC(C)(C)C3)cc1OC,-0.3,0.3,-7.2,-5.7,7.6
CCCc1c(C(=O)N/N=C(\C)c2ccc3c(c2)OCO3)nnn1-c1nonc1N,0.0,/,2.7,/,0.1
CCn1c(CCl)nc2cc(S(=O)(=O)N3CCOCC3)ccc21,43.1*,0.0,-5.5,/,-1.1
CCOc1ccc(C(=O)NCC(=O)OCC(=O)N2CCCC2)cc1,43.5*,0.0,4.2,-2.0,4.8
CCCNC(=O)Cn1c(=O)/c(=C\c2ccc(-c3cccc([N+](=O)[O-])c3)o2)s/c1=C\C(=O)C(C)(C)C,/,0.3,5.7,4.7,-11.5
Cc1cc(C)c(C(=O)Nc2cccc(F)c2)c(Cl)n1,43.0*,-0.1,6.3,-7.6,-3.3
COc1ccc2c3c([nH]c2c1)[C@H](CO)N(C(=O)c1ccncc1)CC31CCN(Cc2cccnc2)CC1,-0.1,/,/,/,/
Nc1ccccc1-c1ccccc1N,44.1*,0.0,1.9,-5.1,-3.8
C/[N+]([O-])=C/c1c(OCc2ccc(Cl)cc2Cl)ccc2ccccc12,44.9*,0.0,9.3,-9.8,1.1
O=C(O)C1Cc2ccccc2CN1S(=O)(=O)c1ccc(Cl)cc1 (configuration not stated),0.9,0.1,2.0,6.0,-6.0
CSc1ccccc1C(=O)N1CCN(c2cccc(Cl)c2)CC1,43.4*,0.3,1.4,16.0,4.5
Cc1ccc(NC(=O)CSc2nc(C)c(Cc3ccccc3)c(=O)[nH]2)cc1,0.4,-0.2,3.5,-1.1,-3.6
O=C(CCN=C1NS(=O)(=O)c2ccccc21)OCC(=O)c1ccccc1,-0.2,0.2,-1.1,11.3,15.9
CCCCn1c(SCC(=O)c2ccc3c(c2)OCCO3)nnc1-c1ccoc1C,/,0.0,3.5,5.0,0.1
COC(=O)/C(=C\c1cc(OC)c(OC)c(OC)c1)c1nc2ccccc2[nH]1,43.5*,0.0,2.2,6.8,-2.7
Cc1ccc(/C=C/C(=O)O)cc1S(=O)(=O)NCC1CCCO1 (configuration not stated),/,0.1,3.6,0.7,8.8
CC(C)n1c(C(=O)OCC(=O)NCc2ccc3c(c2)OCO3)cc2occc21,/,-0.1,5.2,37.9,0.4
CCOP(=O)(O)c1cccc(OCCOCCOc2cccc(P(=O)(O)OCC)c2)c1,43.7*,0.0,0.9,-4.1,-4.1
CC(C)Cn1c(-c2cc(Br)ccc2F)nc2c1c(=O)[nH]c(=O)n2CC(C)C,2.3*,-0.2,-0.6,30.7,-5.1
COCCNC(=O)CSc1nccn1Cc1ccc2c(c1)OCO2,43.0*,0.0,-0.4,-16.5,6.3
O=C(COC(=O)Cc1ccccc1[N+](=O)[O-])Nc1nnc(-c2ccccc2)o1,0.5,0.1,-10.2,55.7*,9.1
CCOC(=O)C1CN(Cc2ccccc2)C(=O)C1=O (configuration not stated),0.1,/,-1.5,-6.3,3.8
CCCNC(=O)Cn1c(=O)/c(=C/c2ccc(-c3cccc([N+](=O)[O-])c3)o2)s/c1=C\C(=O)C(C)(C)C,43.7*,/,-4.2,2.9,-3.1
